According to ChEMBL document CHEMBL4837210 (Eur J Med Chem, 2021):
Activity calls are given as the source filed them. The calls are words filed in the database; no cut-off is given here.

Legend:
Bacillus subtilis = test: Antibacterial activity against penicillin-susceptible Bacillus subtilis ATCC 9372 assessed as bacterial growth inhibition incubated for 24 hrs by CLSI protocol based broth microdilution method; type: functional
Enterococcus faecium = test: Antibacterial activity against vancomycin-susceptible Enterococcus faecium ATCC19434 assessed as bacterial growth inhibition incubated for 24 hrs by CLSI protocol based broth microdilution method; settings: ATCC19434, 24 h
Streptococcus pyogenes = test: Antibacterial activity against erythromycin-resistant Streptococcus pyogenes 2 assessed as bacterial growth inhibition incubated for 24 hrs by CLSI protocol based broth microdilution method; type: functional
Staphylococcus aureus [1] = test: Antibacterial activity against methicillin-resistant Staphylococcus aureus ATCC 43300 assessed as inhibition of bacterial growth by broth microdilution method; type: functional; settings: time 24 hrs
Summary of the method: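 Broth microdilution MIC. A 0.5 McFarland suspension was diluted 10-fold and added at 1.5 × 10⁷ cfu/mL to 2-fold dilutions (0.125–64) in Mueller Hinton broth. Incubated aerobically 24 h at 37 °C. MIC was the lowest concentration with no visible turbidity.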

Bacillus pumilus [2] = test: Ratio of MBC to MIC against penicillin-susceptible Bacillus pumilus CMCC 63202; type: functional
Summary of the method: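 MBC/MIC ratio from the broth microdilution MIC (24 h, 37 °C, MH broth) and the MBC (clear wells subcultured on tryptic soy agar, 24 h). A ratio ≤4 is read as bactericidal per CLSI.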

Escherichia coli = test: Antibacterial activity against penicillin-susceptible Escherichia coli ATCC 25922 assessed as inhibition of bacterial growth measured by broth microdilution method; type: functional; settings: time 24 hrs
Summary of the method: (§1)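 Broth microdilution in Mueller Hinton broth. A 0.5 McFarland suspension was diluted tenfold, giving an inoculum of 1.5 × 10⁷ cfu/mL. This was added to 2-fold serial compound dilutions from […]. Plates were incubated aerobically at 37 °C for 24 h. MIC was the lowest concentration with no visible turbidity.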

Bacillus pumilus [3] = test: Antibacterial activity against penicillin-susceptible Bacillus pumilus CMCC 63202 assessed as bacterial growth inhibition by broth dilution method; type: functional; settings: time 24 hrs; summary of the method: as §1
Staphylococcus aureus [4] = test: In vivo antibacterial activity against […] Staphylococcus aureus ATCC 25923 infected in Kunming mouse assessed as reduction in bacterial load at 25 mg/kg, ip administered 1 hr post bacterial infection and measured after 1 hr post compound treatment; type: functional, organism-based
Summary of the method: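 Kunming mice (~25 g, 6 per group) infected intravenously with 6 × 10⁷ CFU S. aureus ATCC25923 in 0.2 mL saline. About 1 h later, 1, 5 or 25 mg/kg was given intraperitoneally in 0.5 mL vehicle, with linezolid as reference. Orbital blood (100 µL) was taken before and 1 h after treatment, spread on MH agar and counted after 24 h.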

Bacillus pumilus [5] = test: Induction of morphological changes in Bacillus pumilus CMCC 63202 assessed as alteration in length measured at 0.5 times MIC after 18 hrs by Phase contrast light microscope analysis (reference value: 1.2 to 3 micrometer); type: functional
Staphylococcus aureus [6] = test: Antibacterial activity against Staphylococcus aureus ATCC 25923 assessed as reduction in bacterial growth measured after 18 passages by resistance development assay relative to control; type: functional; settings: time 24 hrs
Summary of the method: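 Serial-passage resistance test with S. aureus ATCC25923. Cells from wells at 0.5× MIC made the next inoculum (~10⁷ CFU/mL), and the MIC was redetermined after 24 h at 37 °C.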

Staphylococcus aureus [7] = test: Bactericidal activity against […] Staphylococcus aureus ATCC 25923 assessed as log reduction in colony forming unit at 2 times MIC after 24 hrs by time kill assay; type: functional
Summary of the method: (§2)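 Samples at 0, 3, 6, 9, 12 and 24 h were serially diluted in MH broth and plated on tryptic soy agar. CFU/mL from colony counts after 24 h at 37 °C.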

Enterococcus faecalis = test: Antibacterial activity against vancomycin-resistant Enterococcus faecalis ATCC 51299 assessed as bacterial growth inhibition incubated for 24 hrs by CLSI protocol based broth microdilution method; type: functional
Staphylococcus aureus [8] = test: Bactericidal activity against […] Staphylococcus aureus ATCC 25923 assessed as log reduction in colony forming unit at 4 times MIC after 3 hrs by time kill assay; type: functional; summary of the method: as §2
[9] = test system: Staphylococcus epidermidis; test: Bactericidal activity against penicillin-resistant Staphylococcus epidermidis measured after 24 hrs by CLSI protocol based method; type: functional
Summary of the method: (§3)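 MBC after broth microdilution. After 24 h, aliquots from clear wells were plated on tryptic soy agar and incubated aerobically 24 h at 37 °C. MBC was the lowest concentration giving no colonies.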

Pseudomonas aeruginosa = test: Antibacterial activity against penicillin-susceptible Pseudomonas aeruginosa ATCC27853 assessed as bacterial growth inhibition incubated for 24 hrs by CLSI protocol based broth microdilution method; type: functional
Staphylococcus aureus [10] = test: Bactericidal activity against erythromycin-susceptible Staphylococcus aureus ATCC 25923 measured after 24 hrs by CLSI protocol based method; type: functional; summary of the method: as §3
Staphylococcus aureus [11] = test: Bactericidal activity against […] Staphylococcus aureus ATCC 25923 assessed as reduction in colony forming unit at 0.5 times MIC by time kill assay; type: functional, organism-based; summary of the method: as §2

`C[n+]1c2ccccc2c(/C=C/c2ccc(C(C)(C)C)cc2)c2ccccc21.[I-]` showed an MIC (Bacillus subtilis) of 0.25 µg/mL, an MIC (Enterococcus faecium) of 4 µg/mL and an MIC (Streptococcus pyogenes) of 0.25 µg/mL. It also gave an MIC (Staphylococcus aureus [1]) of 1 µg/mL, a Ratio (Bacillus pumilus [2]) of 4 and an MIC (Escherichia coli) greater than 64 µg/mL. For the same compound, the MIC (Bacillus pumilus [3]) was 0.5 µg/mL, the Activity (Staphylococcus aureus [4]) was “Active” and the Activity (Bacillus pumilus [5]) was 20 um. It also gave a fold change (FC) (Staphylococcus aureus [6]) of 2, an Activity (Staphylococcus aureus [7]) of 2.43 CFU and an MIC (Enterococcus faecalis) of 4 µg/mL. It also gave an Activity (Staphylococcus aureus [8]) of 2.2 CFU, an MIC [9] of 1 µg/mL and an MIC (Pseudomonas aeruginosa) greater than 64 µg/mL. The MBC (Staphylococcus aureus [10]) was 2 µg/mL and the MIC (Staphylococcus aureus [11]) was “inactive”.
